# Source: PubChem BioAssay
# Calls of active or inactive are those of the source.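 How the source made its calls, unless noted: active means inhibition of the reporter signal at or above 50%; inactive means inhibition below 50%.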
# What was measured:
# [1] = inhibitors of TNFa-induced NFkB p65 translocation, primary screen, imaging, HUVEC, MLSMR starter and 10KST1 sets (AID 438;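 active means inhibition above 20% together with a positive visual image hit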;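 further: compound added about 3h40 before a 20 min TNFalpha stimulation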;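 on inhibition: signal is the nuclear over cytoplasmic p65 intensity ratio per well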); settings: HUVEC TNFa-induced p65 nuclear translocation; cell count: measured here: nuclei count (cytotoxicity indicator), at 2.08 µM; inhibition: at 2 µM, stronger effect = higher value, 0% TNFa-plus-vehicle, 100% no-TNFa wells
# [2] = reduction of polyQ htt aggregates in cells – imaging, exon1htt(103Q)mCFP cells, high-content imaging, primary screen (AID 483;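 active means visual image review flags a hit and inhibition of aggregation exceeds 20%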;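 further: compound exposure lasted 3 days before fixation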;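 on nuclei count: percent of the per-plate median nuclei count of sample wells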); settings: exon1htt(103Q)mCFP cell line, aggregate imaging, at 2 µM; inhibition of aggregation: stronger effect = higher value; nuclei count: measured here: cell count, toxicity
# [3] = endothelial E-selectin expression blockers – imaging, HUVEC, immunofluorescence, MLSMR starter and 10KST1 sets, primary screen (AID 487;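 active means visually confirmed hit in the image check and inhibition above 20%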;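 on inhibition: signal is fraction of cell area covered by stained E-selectin grains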;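 on nuclei count: 100% = median nuclei count of all wells on the same plate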); settings: HUVEC TNFalpha-induced E-selectin immunofluorescence imaging, at 2 µM; inhibition: stronger effect = higher value; nuclei count: measured here: cell number, toxicity
# [4] = biological target: Voltage-gated potassium channel subunit beta-2 (Rattus norvegicus) (UniProt P62483); test: inhibitors of rat Kvbeta2 reductase activity – biochemical, NADPH fluorescence, primary screen (AID 622;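 active means fluorescence slope higher than the sample average by over 3 SD, cut at about -0.22 in these data, passing the limit was not always enough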;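 further: slope of raw intensity against log time taken from 70 to 1610 s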); settings: recombinant KvBeta, 4-cyanobenzaldehyde reduction, at 10 µM, stronger effect = higher value
# Voltage-gated potassium channel subunit beta-2 (Rattus norvegicus), sequence (P62483 whole entry, looked up): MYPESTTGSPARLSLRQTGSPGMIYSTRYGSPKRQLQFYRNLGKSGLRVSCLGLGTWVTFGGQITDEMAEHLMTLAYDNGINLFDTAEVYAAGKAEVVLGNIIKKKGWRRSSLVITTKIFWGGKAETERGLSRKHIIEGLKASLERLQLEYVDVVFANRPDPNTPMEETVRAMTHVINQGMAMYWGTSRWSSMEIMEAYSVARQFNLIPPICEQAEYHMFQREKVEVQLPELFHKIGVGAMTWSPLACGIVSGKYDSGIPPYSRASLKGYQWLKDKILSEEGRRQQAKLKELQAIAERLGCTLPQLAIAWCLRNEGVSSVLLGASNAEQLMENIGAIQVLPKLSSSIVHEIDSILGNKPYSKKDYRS
# [5] = biological target: Voltage-gated potassium channel subunit beta-2 (Rattus norvegicus) (UniProt P62483); test: enhancers of rat Kvbeta2 NADPH turnover – biochemical, NADPH fluorescence, primary screen (AID 623;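 active means NADPH fluorescence slope more negative than the mean of all samples by about 3 SD, 99.7% confidence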;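 further: fluorescence intensity change per second fitted from 20 to 320 s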); settings: Recombinant KvBeta, NADPH fluorescence decrease slope, 10 min; at 10 µM; stronger effect = lower value
# [6] = biological target: Muscarinic acetylcholine receptor M4 (Homo sapiens) (UniProt P08173); test: M4-linked GIRK flux change, two-sided – cell-based, HEK293 M4/GIRK, thallium flux, BTC-AM, M4 allosteric agonist project, primary screen (AID 625;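 active means fluorescence slope after compound addition differing from the mean of all tested samples at 99.7% confidence, mostly higher but some lower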;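 further: thallium influx through GIRK channels coupled to M4 in HEK293 cells with BTC-AM dye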); settings: at 10 µM, actives lie on both sides
# Muscarinic acetylcholine receptor M4 (Homo sapiens), sequence (P08173 whole entry, looked up): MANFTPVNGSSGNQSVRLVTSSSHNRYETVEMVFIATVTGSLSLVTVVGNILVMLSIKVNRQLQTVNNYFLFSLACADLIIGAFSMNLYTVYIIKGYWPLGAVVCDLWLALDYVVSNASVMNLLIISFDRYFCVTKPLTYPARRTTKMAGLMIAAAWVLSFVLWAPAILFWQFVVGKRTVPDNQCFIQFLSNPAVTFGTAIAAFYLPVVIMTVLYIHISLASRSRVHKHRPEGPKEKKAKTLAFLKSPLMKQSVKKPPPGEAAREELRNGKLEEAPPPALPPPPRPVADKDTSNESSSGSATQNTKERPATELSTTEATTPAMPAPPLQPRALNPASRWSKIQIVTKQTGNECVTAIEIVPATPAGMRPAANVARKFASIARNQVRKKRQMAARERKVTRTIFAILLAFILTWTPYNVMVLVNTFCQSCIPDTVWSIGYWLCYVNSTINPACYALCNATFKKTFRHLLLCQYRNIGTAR
# In short: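 System: HEK293 cells with M4 receptor and GIRK channels | Incubation: Cells overnight at 37 °C, BTC-AM loading 1 h, reads 2 min total | Technique: Kinetic BTC-AM fluorescence sampled at 1 Hz, 10 s pre-addition baseline | Measure: Post-addition slope, 15–24 s, of baseline-normalized fluorescence | Control set: Carbachol positive, DMSO negative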
# [7] = blockers of RIG-like receptor reporter activation – cell-based, Sendai virus stimulus, luciferase, 10K MLSCN set, TLR/RLR signaling modifier project, primary screen (AID 602276;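 active means inhibition at or above 50% at 10 µM; inactive means inhibition below 50%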;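 further: firefly luciferase from ISG56 promoter only with Renilla not read in this screen; 0% = Sendai virus plus DMSO and 100% = medium plus DMSO without virus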); settings: HEK293 RL24 IRF3 luciferase reporter, at 10 µM, stronger effect = higher value
# [8] = TLR3 IRF3 reporter activation blockers – cell-based, poly I:C stimulus, luciferase, 10K MLSCN set, primary screen (AID 602277); settings: HEK293-TLR3 RL24 IRF3 luciferase reporter, at 10 µM, stronger effect = higher value
Structure (SMILES),cell count [1],inhibition [1],inhibition of aggregation [2],nuclei count [2],inhibition [3],nuclei count [3],fluorescence slope [4],NADPH fluorescence slope [5],fluorescence slope [6],inhibition [7],inhibition [8]
CCOC(=O)N1CCC(NC(=O)CCc2c(C)nc3c(c(C)nn3C(C)(C)C)c2C)CC1,650,2.6% (inactive),7.1% (inactive),138%,-8.7% (inactive),106%,-0.397 (inactive),3.3e-05 (inactive),0.00517 (inactive),11% (inactive),-3.64% (inactive)
CCn1c(COc2cccc3ccccc23)nnc1SCC(N)=O,436,9.4% (inactive),-3.1% (inactive),99.6%,-0.1% (inactive),124%,-0.524 (inactive),-6.7e-05 (inactive),0.00477 (inactive),12.9% (inactive),19.7% (inactive)
COc1ccccc1N(CC(=O)NCc1ccccc1)S(C)(=O)=O,665,-8.2% (inactive),6.6% (inactive),106%,-67.8% (inactive),114%,-0.28 (inactive),-4.1e-05 (inactive),0.00584 (inactive),-3.25% (inactive),14% (inactive)
O=C(CSc1nnc(-c2cccnc2)o1)Nc1ccccn1,328,3.2% (inactive),7.3% (inactive),99.4%,-60.6% (inactive),131%,-0.317 (inactive),5.1e-06 (inactive),0.0082 (inactive),-56.5% (inactive),-126% (inactive)
O=C(c1cc2ccccc2oc1=O)N1CCSC1c1ccco1 (stereo not drawn),310,5.3% (inactive),3.2% (inactive),102%,-24.5% (inactive),112%,-0.398 (inactive),-9.8e-05 (inactive),0.00556 (inactive),12.5% (inactive),22% (inactive)
O=C(CN1C(=O)CC(c2ccccc2)=Nc2ccccc21)NCc1ccco1,255,-21.4% (inactive),6.1% (inactive),74%,27.6% (inactive),77.1%,-0.546 (inactive),-4.6e-05 (inactive),0.00578 (inactive),17.2% (inactive),18.1% (inactive)
Nc1c(Sc2ccccc2)c(=O)[nH]c(=O)n1Cc1ccccc1,254,7.4% (inactive),-8.5% (inactive),92.6%,-3.2% (inactive),78.6%,-0.249 (inactive),-4.4e-06 (inactive),0.00651 (inactive),-0.235% (inactive),-2.56% (inactive)
Cc1cc2oc(C(=O)NC3CCS(=O)(=O)C3)c(C)c2cc1C (stereo not drawn),328,5.6% (inactive),-2.9% (inactive),97%,-75.1% (inactive),118%,-0.576 (inactive),-3.1e-05 (inactive),0.00365 (inactive),9.17% (inactive),-12% (inactive)
COC(=O)c1sc(S(=O)(=O)Nc2ccc3cn[nH]c3c2)c(C(=O)OC)c1C,392,1% (inactive),23.4% (inactive),80%,-83.8% (inactive),100%,-0.533 (inactive),5.3e-06 (inactive),0.0043 (inactive),13.4% (inactive),31.2% (inactive)
O=C(COc1ccccc1Cl)N1CCCC1,236,11.7% (inactive),-1.6% (inactive),83.7%,-66.3% (inactive),152%,-0.528 (inactive),2.9e-05 (inactive),0.00495 (inactive),-16% (inactive),-18.4% (inactive)
COC(=O)c1cc(Oc2ccc(C(=O)OC)cc2N)cc(C(=O)OC)c1,278,-12.5% (inactive),1% (inactive),106%,-19% (inactive),108%,-0.467 (inactive),-0.000384 (inactive),0.00407 (inactive),-3.38% (inactive),8.08% (inactive)
CCCn1c(SCC(=O)Nc2cc(C)on2)nc2c1c(=O)n(C)c(=O)n2C,400,6.8% (inactive),3.2% (inactive),95.2%,-36.6% (inactive),152%,-0.551 (inactive),-2.8e-05 (inactive),0.00431 (inactive),-5.89% (inactive),0.557% (inactive)
COc1ccccc1NC1=NC2(CCCC2)N=C(N)N1,313,-9.5% (inactive),-26.7% (inactive),115%,18% (inactive),124%,-0.569 (inactive),-6.5e-06 (inactive),0.00551 (inactive),7.65% (inactive),19.3% (inactive)
CCn1c(=S)sc2nc(C)sc21,266,1.3% (inactive),-4.4% (inactive),76.2%,-38.4% (inactive),124%,-0.598 (inactive),3.2e-06 (inactive),0.00458 (inactive),13.4% (inactive),15% (inactive)
CCOC(=O)c1c(NC(=O)CSc2nnc(-c3ccc(OC)cc3)o2)sc2c1CCC2,705,-10.9% (inactive),-10.3% (inactive),113%,-10.2% (inactive),91.1%,-0.56 (inactive),-9.6e-07 (inactive),0.0094 (inactive),0.872% (inactive),5.8% (inactive)
O=C(CCN1CCOCC1)Nc1ccc2c(c1)CCC2,228,5.7% (inactive),17.3% (inactive),74.9%,-83.8% (inactive),140%,-0.442 (inactive),-5.3e-05 (inactive),0.00437 (inactive),4.13% (inactive),-9.22% (inactive)
COc1ccccc1C(=O)Nc1c2c(nn1-c1cccc(C)c1C)CS(=O)(=O)C2,335,-6.6% (inactive),-7% (inactive),79.5%,-51.3% (inactive),106%,-0.492 (inactive),-4.5e-06 (inactive),0.00519 (inactive),14.2% (inactive),19.1% (inactive)
Cc1ccc(S(=O)(=O)c2nc(-c3ccco3)oc2SCC(=O)NCC2CCCO2)cc1 (stereo not drawn),822,-8% (inactive),4% (inactive),104%,-16.1% (inactive),109%,-0.458 (inactive),-4.2e-05 (inactive),0.00374 (inactive),15.8% (inactive),18.5% (inactive)
O=C(Cn1c(SCC(=O)N2CCCc3ccccc32)nc2ccccc21)N1CCCC1,723,-5.1% (inactive),-15.7% (inactive),107%,-126% (inactive),124%,-0.458 (inactive),-3.6e-05 (inactive),0.00587 (inactive),1.52% (inactive),20.1% (inactive)
O=C(c1ccco1)N1CCN(c2c(-c3ccccc3)c3cc(Cl)ccc3[nH]c2=O)CC1,603,2.1% (inactive),-2.2% (inactive),119%,-72.2% (inactive),118%,-0.456 (inactive),2.5e-05 (inactive),0.00537 (inactive),24.2% (inactive),25.7% (inactive)
CCCn1c2ccccc2c2nnc(SCC(=O)OCC)nc21,412,-1.5% (inactive),-3% (inactive),124%,14.6% (inactive),104%,-0.536 (inactive),-7.3e-05 (inactive),0.00386 (inactive),17.9% (inactive),25% (inactive)
COc1ccc(C(=O)NCCn2ccc3ccccc32)cc1,238,7.3% (inactive),25.9% (inactive),104%,-36.9% (inactive),95%,-0.386 (inactive),-5.6e-06 (inactive),0.008 (inactive),5.56% (inactive),-49.2% (inactive)
CC1CN(CC(O)COc2ccc(C(C)C)cc2)CC(C)O1 (stereo not drawn),812,-4.8% (inactive),7.5% (inactive),120%,-54.5% (inactive),140%,-0.534 (inactive),-0.000138 (inactive),0.0054 (inactive),-56.4% (inactive),98.7% (active)
Brc1ccc(-c2cn3cccnc3n2)cc1,514,3.4% (inactive),-8.8% (inactive),121%,-4.5% (inactive),110%,-0.138 (active),7.5e-06 (inactive),0.00424 (inactive),-47.6% (inactive),-89.9% (inactive)
Cc1cc(C)nc(N2CCCC(C(=O)Nc3ccc4c(c3)OCO4)C2)n1 (stereo not drawn),563,-19.4% (inactive),15.3% (inactive),71.5%,7.1% (inactive),95.8%,-0.279 (inactive),4.9e-06 (inactive),0.0054 (inactive),-3.52% (inactive),-3.39% (inactive)
O=C(CN1C(=O)c2cccc3cccc1c23)Nc1ccccc1C(=O)NCc1ccco1,584,-29.6% (inactive),-3.5% (inactive),98.7%,-37.6% (inactive),105%,-0.0129 (inactive),-5.3e-06 (inactive),0.00606 (inactive),8.08% (inactive),13.4% (inactive)
COCCN1C(=O)C(=O)/C(=C(/O)c2ccc(OC(C)C)cc2)C1c1cccnc1 (stereo not drawn),644,-4.7% (inactive),-7.9% (inactive),116%,19.8% (inactive),104%,-0.422 (inactive),-1.5e-05 (inactive),0.00536 (inactive),17.3% (inactive),19.8% (inactive)
CCOC(=O)CSC1=Nc2ccccc2C2=NC(CC(=O)NCc3ccc(OC)cc3)C(=O)N12 (stereo not drawn),463,-13.6% (inactive),-2.2% (inactive),64.2%,-23.1% (inactive),91.7%,-0.476 (inactive),-8e-06 (inactive),0.00508 (inactive),10.6% (inactive),20.5% (inactive)
